Measured values: article PMC2077835 (Drug metabolism and disposition: the biological fate of …, 2006)

How the values were obtained:
recombinant human CYP1A2 = recombinant human CYP1A2 (Homo sapiens, UniProt P05177); experiment: DB289 consumption by recombinant CYP1A2; assay type: in vitro ADME; details: 3.0 μM DB289, 50 pmol/ml P450, 15 min
How it was run: (§1)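 Baculovirus-insect-cell Supersomes coexpressing human P450 with NADPH-P450 reductase; the CYP2E1 enzyme also had cytochrome b5. 3.0 μM substrate, 50 pmol/ml P450 (100 pmol/ml for CYP2C8 and CYP2C9), in 100 mM phosphate pH 7.4 with 3.3 mM MgCl2 and 1 mM NADPH, 37°C, 15 min. Quenched in ice-cold acidified acetonitrile with deuterated internal standard, then LC/MS/MS. Percent consumed relative to 0 min; control Supersomes; duplicates.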

recombinant human CYP2C8 = recombinant human CYP2C8 (Homo sapiens, UniProt P10632); experiment: DB289 consumption by recombinant CYP2C8; assay type: in vitro ADME; details: 3.0 μM DB289, 100 pmol/ml P450, 15 min
How it was run: as §1

recombinant human CYP3A5 = recombinant human CYP3A5 (Homo sapiens, UniProt P20815); experiment: DB289 consumption by recombinant CYP3A5; assay type: in vitro ADME; details: 3.0 μM DB289, 50 pmol/ml P450, 15 min
How it was run: as §1

[1] = biological target: flavin monooxygenase 3 (FMO3) (Homo sapiens, UniProt P31513); experiment: Incubation of DB289 with recombinant FMO3; assay type: in vitro ADME; details: FMO3 0.5 mg/ml
Chain of flavin monooxygenase 3 (FMO3) (P31513 whole entry): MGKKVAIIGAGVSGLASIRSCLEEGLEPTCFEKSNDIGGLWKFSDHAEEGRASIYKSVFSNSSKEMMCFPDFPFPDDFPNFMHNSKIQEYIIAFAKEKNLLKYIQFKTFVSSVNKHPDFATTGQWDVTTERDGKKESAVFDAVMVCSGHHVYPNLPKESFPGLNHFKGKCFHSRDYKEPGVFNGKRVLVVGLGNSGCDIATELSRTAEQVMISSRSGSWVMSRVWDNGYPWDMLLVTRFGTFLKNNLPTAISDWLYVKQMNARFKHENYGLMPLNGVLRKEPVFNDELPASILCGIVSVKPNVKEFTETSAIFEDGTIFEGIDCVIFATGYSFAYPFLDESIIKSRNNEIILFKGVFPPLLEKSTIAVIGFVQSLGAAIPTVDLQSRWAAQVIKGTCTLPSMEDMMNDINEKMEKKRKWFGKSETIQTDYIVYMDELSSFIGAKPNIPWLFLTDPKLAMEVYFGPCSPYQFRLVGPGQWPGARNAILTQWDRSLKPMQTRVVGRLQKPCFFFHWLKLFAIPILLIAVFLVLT
How it was run: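 Baculovirus insect-cell-expressed human FMO3 at 0.5 mg/ml. Incubated with substrate under the conditions used for the liver-microsome consumption assay: pH 7.4 phosphate, MgCl2, NADPH, 37°C. Analysed by LC/MS/MS.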

CYP3A4/5 = experiment: Inhibition of P450 activities by DB289: testosterone 6β-hydroxylation; assay type: in vitro ADME, human; details: 3.0 μM DB289, pooled HLMs 0.25 mg/ml
How it was run: (§2)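 Test compound (3.0 μM) was preincubated 0 and 15 min with pooled microsomes (0.25 mg/ml) and 2 mM NADPH (final concentrations). A P450-selective marker substrate was then added and marker activity measured. Reference selective chemical inhibitors were run for comparison (none for CYP4A11). Solvent-only controls.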

CYP2C19 [2] = biological target: T1, CYP2C19 (Homo sapiens, UniProt P33261); experiment: Inhibition of P450 activities by DB289: S-mephenytoin 4′-hydroxylation; assay type: in vitro ADME; details: 3.0 μM DB289, pooled HLMs 0.25 mg/ml
T1 sequence (P33261 whole entry): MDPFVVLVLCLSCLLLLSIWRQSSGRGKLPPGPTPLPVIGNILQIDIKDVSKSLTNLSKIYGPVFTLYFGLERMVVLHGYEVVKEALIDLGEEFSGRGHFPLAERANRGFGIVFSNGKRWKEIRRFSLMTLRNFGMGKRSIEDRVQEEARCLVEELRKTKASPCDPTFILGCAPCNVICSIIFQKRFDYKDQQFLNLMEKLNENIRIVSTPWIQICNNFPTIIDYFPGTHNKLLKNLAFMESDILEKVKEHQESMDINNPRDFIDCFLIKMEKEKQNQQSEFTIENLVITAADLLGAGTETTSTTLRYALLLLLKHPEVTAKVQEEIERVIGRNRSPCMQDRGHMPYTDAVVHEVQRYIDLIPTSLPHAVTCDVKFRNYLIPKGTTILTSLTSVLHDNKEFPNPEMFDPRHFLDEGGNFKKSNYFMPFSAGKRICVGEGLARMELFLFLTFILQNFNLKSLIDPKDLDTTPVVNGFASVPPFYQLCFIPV
How it was run: as §2

CYP2D6 = CYP2D6 (Homo sapiens, UniProt P10635); experiment: DB289 consumption by recombinant CYP2D6; assay type: in vitro ADME; details: 3.0 μM DB289, 50 pmol/ml P450, 15 min
Chain of CYP2D6 (P10635 whole entry): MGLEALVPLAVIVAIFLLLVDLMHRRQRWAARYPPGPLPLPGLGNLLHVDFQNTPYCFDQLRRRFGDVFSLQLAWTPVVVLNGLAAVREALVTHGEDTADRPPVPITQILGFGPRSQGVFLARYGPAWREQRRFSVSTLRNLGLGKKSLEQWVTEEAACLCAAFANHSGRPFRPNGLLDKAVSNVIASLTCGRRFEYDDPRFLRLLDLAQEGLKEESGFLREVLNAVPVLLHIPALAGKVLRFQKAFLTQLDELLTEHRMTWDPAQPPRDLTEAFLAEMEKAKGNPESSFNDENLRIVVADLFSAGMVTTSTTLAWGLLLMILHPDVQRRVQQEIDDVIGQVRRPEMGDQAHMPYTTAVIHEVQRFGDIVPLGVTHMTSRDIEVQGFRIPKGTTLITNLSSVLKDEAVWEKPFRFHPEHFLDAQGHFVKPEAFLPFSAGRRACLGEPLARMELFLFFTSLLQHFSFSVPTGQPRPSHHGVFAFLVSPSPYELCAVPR
How it was run: as §1

CYP2A6 [3] = biological target: T2, CYP2A6 (Homo sapiens, UniProt P11509); experiment: Inhibition of P450 activities by DB289: coumarin 7-hydroxylation; assay type: in vitro ADME; details: 3.0 μM DB289, pooled HLMs 0.25 mg/ml
T2 sequence (P11509 whole entry): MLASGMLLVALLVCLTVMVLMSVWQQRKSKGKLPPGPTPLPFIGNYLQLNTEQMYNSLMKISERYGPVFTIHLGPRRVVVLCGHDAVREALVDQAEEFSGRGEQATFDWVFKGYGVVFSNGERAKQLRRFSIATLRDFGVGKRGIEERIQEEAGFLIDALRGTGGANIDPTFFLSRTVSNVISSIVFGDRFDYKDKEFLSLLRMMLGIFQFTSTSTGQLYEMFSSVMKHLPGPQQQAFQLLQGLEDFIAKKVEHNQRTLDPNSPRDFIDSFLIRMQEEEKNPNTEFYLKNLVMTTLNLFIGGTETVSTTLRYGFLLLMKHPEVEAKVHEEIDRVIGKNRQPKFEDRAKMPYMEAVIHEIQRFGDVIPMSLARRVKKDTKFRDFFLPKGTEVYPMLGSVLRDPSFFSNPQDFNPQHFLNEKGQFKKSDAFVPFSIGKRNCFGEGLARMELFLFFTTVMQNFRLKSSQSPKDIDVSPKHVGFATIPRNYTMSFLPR
How it was run: as §2

CYP2E1 [4] = biological target: T3, CYP2E1 (Homo sapiens, UniProt P05181); experiment: Inhibition of P450 activities by DB289: lauric acid 11-hydroxylation; assay type: in vitro ADME; details: 3.0 μM DB289, pooled HLMs 0.25 mg/ml
T3 sequence (P05181 whole entry): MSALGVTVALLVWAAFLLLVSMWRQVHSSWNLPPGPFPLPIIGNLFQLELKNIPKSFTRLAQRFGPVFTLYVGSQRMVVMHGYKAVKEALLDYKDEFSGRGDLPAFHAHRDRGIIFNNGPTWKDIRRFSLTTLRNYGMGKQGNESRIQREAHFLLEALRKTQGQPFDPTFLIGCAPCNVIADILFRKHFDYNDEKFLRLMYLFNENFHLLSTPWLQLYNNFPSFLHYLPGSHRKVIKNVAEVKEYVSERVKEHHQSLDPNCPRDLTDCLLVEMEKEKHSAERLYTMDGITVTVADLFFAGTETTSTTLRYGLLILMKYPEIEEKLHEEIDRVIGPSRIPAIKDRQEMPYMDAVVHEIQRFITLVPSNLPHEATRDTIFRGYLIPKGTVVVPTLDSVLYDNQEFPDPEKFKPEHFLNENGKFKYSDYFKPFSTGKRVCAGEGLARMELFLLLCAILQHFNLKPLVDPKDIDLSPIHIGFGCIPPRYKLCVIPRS
How it was run: as §2

[5] = DB289 consumption in 10 individual HLM samples, correlation analysis; assay type: in vitro ADME, human; details: 0.3 μM DB289
How it was run: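 Ten individual human liver microsome samples, each characterised by the supplier for P450 marker activities. Standard NADPH incubations at 37°C began with 0.3 μM substrate. Rate of disappearance measured by LC/MS/MS and plotted against each P450 marker activity. Pearson r calculated; p < 0.05 taken as significant.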

recombinant human CYP3A4 = recombinant human CYP3A4 (Homo sapiens, UniProt P08684); experiment: DB289 consumption by recombinant CYP3A4; assay type: in vitro ADME; details: 3.0 μM DB289, 50 pmol/ml P450, 15 min
Chain of recombinant human CYP3A4 (P08684 2-503 limits assumed): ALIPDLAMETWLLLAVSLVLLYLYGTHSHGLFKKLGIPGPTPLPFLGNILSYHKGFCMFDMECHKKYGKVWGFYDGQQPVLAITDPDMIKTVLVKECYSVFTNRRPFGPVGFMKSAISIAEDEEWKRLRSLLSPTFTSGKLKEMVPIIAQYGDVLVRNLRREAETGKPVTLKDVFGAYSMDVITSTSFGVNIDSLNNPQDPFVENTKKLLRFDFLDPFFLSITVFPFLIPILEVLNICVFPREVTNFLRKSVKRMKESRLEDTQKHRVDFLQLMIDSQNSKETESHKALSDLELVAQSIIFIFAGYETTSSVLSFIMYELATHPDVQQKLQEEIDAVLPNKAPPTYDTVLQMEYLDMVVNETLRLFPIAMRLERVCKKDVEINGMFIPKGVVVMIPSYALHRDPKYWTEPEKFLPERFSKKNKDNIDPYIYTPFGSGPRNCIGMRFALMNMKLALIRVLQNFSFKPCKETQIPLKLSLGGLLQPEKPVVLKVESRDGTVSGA
How it was run: as §1

recombinant human CYP3A7 = recombinant human CYP3A7 (Homo sapiens, UniProt P24462); experiment: DB289 consumption by recombinant CYP3A7; assay type: in vitro ADME; details: 3.0 μM DB289, 50 pmol/ml P450, 15 min
Chain of recombinant human CYP3A7 (P24462 whole entry): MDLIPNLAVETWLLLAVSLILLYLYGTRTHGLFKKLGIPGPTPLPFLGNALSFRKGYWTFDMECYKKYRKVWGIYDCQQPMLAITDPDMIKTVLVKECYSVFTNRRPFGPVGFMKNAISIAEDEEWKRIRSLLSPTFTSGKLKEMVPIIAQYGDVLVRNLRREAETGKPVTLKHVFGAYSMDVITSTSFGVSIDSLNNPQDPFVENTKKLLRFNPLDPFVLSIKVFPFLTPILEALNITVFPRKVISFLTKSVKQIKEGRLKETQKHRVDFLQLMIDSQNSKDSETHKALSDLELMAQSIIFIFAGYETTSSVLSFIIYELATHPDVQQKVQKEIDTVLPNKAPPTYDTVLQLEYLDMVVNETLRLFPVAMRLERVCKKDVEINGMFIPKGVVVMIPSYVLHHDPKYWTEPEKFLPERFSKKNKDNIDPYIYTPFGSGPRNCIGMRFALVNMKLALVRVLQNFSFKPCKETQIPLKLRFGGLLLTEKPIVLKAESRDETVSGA
How it was run: (§3)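 A second recombinant panel (Supersomes; the CYP2J2, CYP3A7 and CYP4F forms coexpressed with reductase and cytochrome b5). Each enzyme was incubated alone with 3.0 μM substrate and NADPH in pH 7.4 phosphate/MgCl2 at 37°C for 15 min. Acetonitrile quench with internal standard, centrifugation, LC/MS/MS. Percent consumed normalised to 0 min. Control Supersomes; means of duplicates.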

recombinant CYP4F3B = biological target: T4, recombinant CYP4F3B (Homo sapiens, UniProt Q08477); experiment: DB289 consumption by recombinant CYP4F3B; assay type: in vitro ADME; details: 3.0 μM DB289, 50 pmol/ml P450, 15 min
T4 sequence (Q08477 1-520 isoform Q08477-2): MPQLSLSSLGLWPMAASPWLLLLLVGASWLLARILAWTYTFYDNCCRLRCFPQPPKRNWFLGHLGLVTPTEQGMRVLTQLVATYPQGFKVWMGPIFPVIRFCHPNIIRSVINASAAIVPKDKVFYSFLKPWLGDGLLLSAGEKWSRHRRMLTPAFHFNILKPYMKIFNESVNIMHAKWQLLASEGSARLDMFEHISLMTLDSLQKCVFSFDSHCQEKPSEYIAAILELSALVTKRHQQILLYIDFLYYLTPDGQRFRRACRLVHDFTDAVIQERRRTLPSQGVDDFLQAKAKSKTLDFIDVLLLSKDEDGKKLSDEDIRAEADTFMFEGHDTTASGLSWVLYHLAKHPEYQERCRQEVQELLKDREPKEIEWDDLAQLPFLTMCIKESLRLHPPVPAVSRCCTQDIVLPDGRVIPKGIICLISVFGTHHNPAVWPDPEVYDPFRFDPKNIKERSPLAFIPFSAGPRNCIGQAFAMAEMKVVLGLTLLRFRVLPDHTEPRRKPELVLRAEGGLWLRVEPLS
How it was run: as §3

CYP2C19 [6] = biological target: T1, CYP2C19; experiment: DB289 consumption by recombinant CYP2C19; assay type: in vitro ADME; details: 3.0 μM DB289, 50 pmol/ml P450, 15 min
How it was run: as §1

[7] = biological target: recombinant human CYP4F3A (Homo sapiens, UniProt Q08477); experiment: DB289 consumption by recombinant CYP4F3A; assay type: in vitro ADME; details: 3.0 μM DB289, up to 120 min
recombinant human CYP1B1 = recombinant human CYP1B1 (Homo sapiens, UniProt Q16678); experiment: DB289 consumption by recombinant CYP1B1; assay type: in vitro ADME; details: 3.0 μM DB289, 50 pmol/ml P450, 15 min
Chain of recombinant human CYP1B1 (Q16678 whole entry): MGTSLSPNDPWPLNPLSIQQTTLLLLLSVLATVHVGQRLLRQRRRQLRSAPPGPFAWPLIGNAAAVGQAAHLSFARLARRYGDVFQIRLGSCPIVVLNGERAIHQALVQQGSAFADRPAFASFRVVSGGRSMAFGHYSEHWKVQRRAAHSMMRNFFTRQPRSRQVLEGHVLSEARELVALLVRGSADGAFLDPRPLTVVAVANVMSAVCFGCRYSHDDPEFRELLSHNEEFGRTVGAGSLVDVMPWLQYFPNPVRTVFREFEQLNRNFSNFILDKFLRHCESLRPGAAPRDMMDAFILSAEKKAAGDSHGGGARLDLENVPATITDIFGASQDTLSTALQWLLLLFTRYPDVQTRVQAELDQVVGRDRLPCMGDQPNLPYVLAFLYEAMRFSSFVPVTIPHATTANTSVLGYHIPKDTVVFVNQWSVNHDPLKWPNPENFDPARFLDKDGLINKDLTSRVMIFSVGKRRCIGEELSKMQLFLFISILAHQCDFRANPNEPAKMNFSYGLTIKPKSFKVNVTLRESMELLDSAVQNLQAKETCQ
How it was run: as §1

CYP2A6 [8] = biological target: T2, CYP2A6; experiment: DB289 consumption by recombinant CYP2A6; assay type: in vitro ADME; details: 3.0 μM DB289, 50 pmol/ml P450, 15 min
How it was run: as §1

CYP2E1 [9] = biological target: T3, CYP2E1; experiment: DB289 consumption by recombinant CYP2E1; assay type: in vitro ADME; details: 3.0 μM DB289, 50 pmol/ml P450, 15 min
How it was run: as §1

Chain of recombinant human CYP1A2 (P05177 2-516 limits assumed): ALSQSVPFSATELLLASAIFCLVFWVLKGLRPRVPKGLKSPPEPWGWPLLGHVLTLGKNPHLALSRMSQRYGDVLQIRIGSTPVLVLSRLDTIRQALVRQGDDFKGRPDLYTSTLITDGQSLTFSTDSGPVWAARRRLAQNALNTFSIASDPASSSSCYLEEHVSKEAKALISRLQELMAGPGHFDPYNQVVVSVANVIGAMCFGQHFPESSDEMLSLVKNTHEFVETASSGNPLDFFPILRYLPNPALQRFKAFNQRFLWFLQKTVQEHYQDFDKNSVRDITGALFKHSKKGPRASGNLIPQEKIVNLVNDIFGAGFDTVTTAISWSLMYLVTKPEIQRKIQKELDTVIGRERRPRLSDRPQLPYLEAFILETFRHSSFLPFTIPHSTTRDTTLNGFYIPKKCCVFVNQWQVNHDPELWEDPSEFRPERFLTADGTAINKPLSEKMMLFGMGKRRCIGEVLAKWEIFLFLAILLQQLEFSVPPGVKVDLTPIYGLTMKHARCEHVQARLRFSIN

CON=C(N)c1ccc(-c2ccc(-c3ccc(C(N)=NOC)cc3)o2)cc1 [DB289, 2,5-bis(4-amidinophenyl)furan-bis-O-methylamidoxime]
percentage of substrate consumed (recombinant human CYP1A2): 61%
percentage of substrate consumed (recombinant human CYP2C8): 5%
percentage of substrate consumed (recombinant human CYP3A5): 8%
metabolism of DB289 by recombinant human FMO3 [1]: did not show any detectable metabolism
inhibition of CYP3A activity (CYP3A4/5): minimal to no inhibition
inhibition of CYP2C19 activity (CYP2C19 [2]): minimal to no inhibition
percentage of substrate consumed (CYP2D6): 9%
inhibition of CYP2A6 activity (CYP2A6 [3]): minimal to no inhibition
inhibition of CYP2E1 activity (CYP2E1 [4]): minimal to no inhibition
variation of rate of DB289 consumption among 10 individual HLMs [5]: 4 fold
percentage of substrate consumed (recombinant human CYP3A4): 18%
percentage of substrate consumed (recombinant human CYP3A7): less than 5%
percentage of substrate consumed (recombinant CYP4F3B): 40%
percentage of substrate consumed (CYP2C19 [6]): less than 5%
DB289 consumption [7]: little DB289 consumption
percentage of substrate consumed (recombinant human CYP1B1): 46%
percentage of substrate consumed (CYP2A6 [8]): less than 5%
percentage of substrate consumed (CYP2E1 [9]): 7%
